According to ChEMBL document CHEMBL5046237, “Identification of MRTX1133, a Noncovalent, Potent, and Selective KRASG12D Inhibitor” (J Med Chem, 2022):

Assays:
GTPase KRas [1] = target: GTPase KRas (Homo sapiens, UniProt P01116, G12D); experiment: Inhibition of KRAS G12D mutant in human AGS cells assessed as reduction in ERK phosphorylation measured after 3 hrs by In-Cell Western assay; format: cell-based
[2] = Inhibition of human C-terminal Avi biotinylated tagged KRAS isoform 4B G12D mutant (1 to 169 residues) expressed in Escherichia coli measured after 1 hr by HTRF assay
GTPase KRas [3] = target: GTPase KRas (Homo sapiens, UniProt P01116); experiment: Binding affinity to human AviTEV6His-tagged KRAS isoform 4B wild type (1 to 169 residues) expressed in Escherichia coli BL21 (DE3) assessed as dissociation constant by SPR analysis
Method in brief: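 SPR measurement; where the KD fell beyond what the instrument can accurately determine, it was reported as an approximate value.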

[4] = Binding affinity to human AviTEV6His-tagged KRAS isoform 4B G12D mutant (1 to 169 residues) expressed in Escherichia coli BL21 (DE3) assessed as dissociation constant by SPR analysis
[5] = AUC (0 to 24 hrs) in CD-1 athymic nude-Foxn1nu mouse xenografted with human Panc 04.03 cells at 30 mg/kg, ip BID; format: ADME, organism-based; design: time < 24 hr, route intraperitoneal, dose 30 mg/kg; settings: in vivo
MKN-1 = experiment: Cytotoxicity against human MKN-1 cells harboring wild type KRAS assessed as reduction in cell viability measured after 3 days by 2D viability assay; settings: MKN-1, 72 h
[6] = Antitumor activity against human Panc 04.03 cells harboring KRAS G12D mutant xenografted in CD-1 nude-Foxn1 mouse assessed as inhibition of tumor growth at 3 mg/kg, ip administered twice a day; format: functional; settings: Panc 04.03, ip
Method in brief: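 Mice bearing Panc 04.03 (KRAS G12D) xenografts were dosed IP twice daily (BID) at 3, 10 or 30 mg/kg. Tumor volume was tracked against a vehicle cohort, and mean tumor volume differences were tested by two-tailed Student's t test assuming equal variance.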

AGS = experiment: cells; settings: Homo sapiens, 72 h
[7] = Time during which free drug concentration exceeds IC50 for KRAS G12D mutant-mediated ERK phosphorylation in human Panc 04.03 cells xenografted CD-1 athymic nude-Foxn1nu mouse plasma at 30 mg/kg, ip; settings: in vivo
[8] = Antitumor activity against human Panc 04.03 cells harboring KRAS G12D mutant xenografted in CD-1 nude-Foxn1 mouse assessed as tumor regression at 10 mg/kg, ip administered twice a day; settings: Panc 04.03, ip
[9] = In vivo inhibition of KRAS G12D mutant in CD-1 athymic nude-Foxn1nu mouse xenografted with human Panc 04.03 cells assessed as reduction in ERK phosphorylation in tumor lysates at 30 mg/kg, ip measured after 12 hrs; format: functional; settings: CD-1, Panc 04.03, Neoplasm
Method in brief: (§1)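 The Panc 04.03 xenograft model received 30 mg/kg IP BID. Tumor pERK signal was measured 1 h and 12 h after the second dose. Mean pERK inhibition versus the vehicle cohort was assessed by two-tailed Student's t test with equal variance.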

[10] = In vivo inhibition of KRAS G12D mutant in CD-1 athymic nude-Foxn1nu mouse xenografted with human Panc 04.03 cells assessed as reduction in ERK phosphorylation in tumor lysates at 30 mg/kg, ip measured after 1 hr; format: functional; settings: CD-1, Panc 04.03, Neoplasm; method in brief: as §1

| Compound | IC50 (GTPase KRas [1]) | IC50 [2] | Kd [4] | other results |
| --- | --- | --- | --- | --- |
| Fc1ccc2cccc(-c3ncc4c(N5C[C@H]6CC[C@@H](C5)N6)nc(OCC56CCCN5CCC6)nc4c3F)c2c1F | 97 nM | 7 nM | – | – |
| CN1CCC[C@H]1COc1nc(N2CCNCC2)c2cnc(-c3cccc4cccc(Cl)c34)c(F)c2n1 | – | – | 3500 nM | Kd (GTPase KRas [3]): 36000 nM |
| CC1CNCCN1c1nc(OC[C@@H]2CCCN2C)nc2c(F)c(-c3cc(O)cc4ccccc34)ncc12 (mixture of isomers) | – | 1500 nM | 280 nM | – |
| CC1CN(c2nc(OC[C@@H]3CCCN3C)nc3c(F)c(-c4cc(O)cc5ccccc45)ncc23)CCN1 (mixture of isomers) | – | 2100 nM | 380 nM | – |
| CN(C)CCOc1nc(N2C[C@H]3CC[C@@H](C2)N3)c2cnc(-c3cc(O)cc4ccccc34)c(F)c2n1 | > 10000 nM | 70 nM | – | – |
| C#Cc1cccc2cc(O)cc(-c3ncc4c(N5C[C@H]6CC[C@@H](C5)N6)nc(OCC56CCCN5CCC6)nc4c3F)c12 | 14 nM | < 2 nM | – | – |
| CN(C)C1CN(c2nc(N3CC4CCC(C3)N4)c3cnc(-c4cc(O)cc5ccccc45)c(F)c3n2)C1 | 1300 nM | 69 nM | – | – |
| Oc1cc(-c2ncc3c(N4C[C@H]5CC[C@@H](C4)N5)nc(OC[C@]45CCCN4C[C@@H](F)C5)nc3c2F)c2ccccc2c1 | – | < 2 nM | – | – |
| Fc1c(-c2cccc3cccc(F)c23)ncc2c(N3C[C@H]4CC[C@@H](C3)N4)nc(OCC34CCCN3CCC4)nc12 | 380 nM | 12 nM | – | – |
| Oc1cc(-c2ncc3c(N4C[C@H]5CC[C@@H](C4)N5)nc(OCC45CCCN4CCC5)nc3c2F)c2c(Cl)cccc2c1 | 63 nM | < 2 nM | – | – |
| Oc1cc(-c2ncc3c(N4C[C@H]5CC[C@@H](C4)N5)nc(OCCN4C[C@@H]5C[C@H]4CO5)nc3c2F)c2ccccc2c1 | 3000 nM | 62 nM | – | – |
| CN1CCC[C@H]1COc1nc(N2CC3CC2CN3)c2cnc(-c3cc(O)cc4ccccc34)c(F)c2n1 (mixture of isomers) | – | 650 nM | 96 nM | – |
| CN1CCC[C@H]1COc1nc(N2CCCNCC2)c2cnc(-c3cc(O)cc4ccccc34)c(F)c2n1 | – | 2600 nM | 420 nM | – |
| Oc1cc(-c2ncc3c(N4C[C@H]5CC[C@@H](C4)N5)nc(OC[C@@]45CCCN4C[C@H](F)C5)nc3c2F)c2ccccc2c1 | – | < 2 nM | – | – |
| CN1CCN(c2nc(OC[C@@H]3CCCN3C)nc3c(F)c(-c4cc(O)cc5ccccc45)ncc23)CC1 | – | 54000 nM | 8700 nM | Kd (GTPase KRas [3]): 6200 nM |
| O=C1CCC2(COc3nc(N4CC5CCC(C4)N5)c4cnc(-c5cc(O)cc6ccccc56)c(F)c4n3)CCCN12 (racemic) | > 10000 nM | 750 nM | – | – |
| OCc1cccc2cccc(-c3ncc4c(N5C[C@H]6CC[C@@H](C5)N6)nc(OCC56CCCN5CCC6)nc4c3F)c12 | > 10000 nM | 79 nM | – | – |
| Cc1cccc2cccc(-c3ncc4c(N5C[C@H]6CC[C@@H](C5)N6)nc(OCC56CCCN5CCC6)nc4c3F)c12 | 2500 nM | 45 nM | – | – |

| Compound | IC50 (GTPase KRas [1]) | IC50 [2] | Kd [4] | other results |
| --- | --- | --- | --- | --- |
| Cn1ccnc1CCOc1nc(N2C[C@H]3CC[C@@H](C2)N3)c2cnc(-c3cc(O)cc4ccccc34)c(F)c2n1 | 3500 nM | 30 nM | – | – |
| Oc1cc(-c2ncc3c(N4CC5CCC(C4)N5)nc(OCC45CCCCN4CCC5)nc3c2F)c2ccccc2c1 (racemic) | 650 nM | 12 nM | – | – |
| CN1CCC[C@H]1COc1nc(N2CCNCC2)c2cnc(-c3cc(O)cc4ccccc34)c(F)c2n1 | – | 980 nM | 190 nM | – |
| CCc1cccc2cccc(-c3ncc4c(N5C[C@H]6CC[C@@H](C5)N6)nc(OCC56CCCN5CCC6)nc4c3F)c12 | 200 nM | 6 nM | – | – |
| Fc1c(-c2cccc3cccc(Cl)c23)ncc2c(N3C[C@H]4CC[C@@H](C3)N4)nc(OCC34CCCN3CCC4)nc12 | 190 nM | 15 nM | – | – |
| C#Cc1c(F)ccc2cccc(-c3ncc4c(N5C[C@H]6CC[C@@H](C5)N6)nc(OCC56CCCN5CCC6)nc4c3F)c12 | 24 nM | < 2 nM | – | AUC at 24 h [5]: 9500 ng·h/mL |
| CN1CCC[C@H]1COc1nc(N2CC3CCC2CN3)c2cnc(-c3cc(O)cc4ccccc34)c(F)c2n1 (stereo partly specified) | – | 68 nM | 9 nM | – |
| Fc1c(-c2cccc3ccccc23)ncc2c(N3C[C@H]4CC[C@@H](C3)N4)nc(OCC34CCCN3CCC4)nc12 | > 10000 nM | 360 nM | – | – |
| Oc1cc(-c2ncc3c(N4CC5CCC(C4)N5)ncnc3c2F)c2ccccc2c1 | > 10000 nM | – | – | – |
| CN1CCC[C@H]1COc1nc(N2CC3CC(C2)N3)c2cnc(-c3cc(O)cc4ccccc34)c(F)c2n1 (mixture of isomers) | – | 310 nM | 73 nM | – |
| Oc1cc(-c2ncc3c(N4C[C@H]5CC[C@@H](C4)N5)nc(OCC45CCCN4CCC5)nc3c2F)c2ccccc2c1 | 270 nM | < 2 nM | – | – |
| C#Cc1cccc2cccc(-c3ncc4c(N5C[C@H]6CC[C@@H](C5)N6)nc(OCC56CCCN5CCC6)nc4c3F)c12 | 71 nM | 3 nM | – | – |
| Fc1ccc2cccc(-c3ncc4c(N5C[C@H]6CC[C@@H](C5)N6)nc(OCC56CCCN5CCC6)nc4c3F)c2c1 | 370 nM | 27 nM | – | – |
| C#Cc1c(F)ccc2cc(O)cc(-c3ncc4c(N5C[C@H]6CC[C@@H](C5)N6)nc(OC[C@@]56CCCN5C[C@H](F)C6)nc4c3F)c12 | – | – | 0.0002 nM | IC50 (MKN-1): > 3000 nM; inhibition in vivo at 3 mg/kg [6]: 94%; IC50 (AGS): 6 nM; T>IC50 [7]: 8 h; tumor regression % at 10 mg/kg [8]: 62%; inhibition in vivo at 30 mg/kg [9]: 74%; inhibition in vivo at 30 mg/kg [10]: 62% |
| CN1CCC[C@H]1COc1nc(N2C[C@H]3CC[C@@H](C2)N3)c2cnc(-c3cc(O)cc4ccccc34)c(F)c2n1 | – | 5 nM | 0.8 nM | – |
| COc1cccc2cccc(-c3ncc4c(N5C[C@H]6CC[C@@H](C5)N6)nc(OCC56CCCN5CCC6)nc4c3F)c12 | 1200 nM | 86 nM | – | – |
| CN1CCC[C@H]1COc1nc(N2CCOCC2)c2cnc(-c3cc(O)cc4ccccc34)c(F)c2n1 | – | 12000 nM | 1500 nM | Kd (GTPase KRas [3]): 560 nM |
